Columns and labels:
[1] = target: T1, Human immunodeficiency virus type 1 integrase (Human immunodeficiency virus 1, UniProt Q7ZJM1); assay: HIV integrase inhibitory potency was evaluated as IC50 on 3' processing of target DNA.
[2] = target: T1, Human immunodeficiency virus type 1 integrase; assay: In vitro anti-HIV integrase activity against integration (strand transfer) of target plasmid.
[3] = target: T1, Human immunodeficiency virus type 1 integrase; assay: In vitro anti-HIV integrase activity against 3' processing of target plasmid.
Summary of the method: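 Buffer: 20 mM Tris pH 7.2, 30 mM NaCl, 10% glycerol, 10 mM DTT, 0.01% NP40 and 10 mM MnCl2. Compounds were tested over a concentration range, and IC50 was taken for inhibition of 3'-processing.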

CCRF-CEM [4] = assay: Antiviral activity was measured as IC25 by calculating amount of virus present in CEM cells by beta-galactosidase assay.; format: functional; details: Homo sapiens
Summary of the method: (§1)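 HIV-1 PLN4-3 (cell-free virus from CEM transfection) infection of CEM cells (RPMI-1640, 10% FCS), triplicate wells. Virus removed at 2 h, compounds in DMSO added in fresh medium at increasing concentrations. Supernatants taken at 72 h and used to infect HeLaCD4+-β-gal (P4) cells for 24 h. Lysate incubated with CPRG for 1 h, read at 570 nm. Average of three experiments.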

CCRF-CEM [5] = assay: Antiviral activity was measured as IC50 by calculating amount of virus present in CEM cells by beta-galactosidase assay.; format: functional, cell-based; details: Homo sapiens; summary of the method: as §1
CCRF-CEM [6] = assay: (§2) Cytotoxicity (TC90) was measured by MTT transformation assay; format: functional, Homo sapiens
CCRF-CEM [7] = assay: Toxicity was measured by MTT assay after 72 hours at 100 uM; format: functional, Homo sapiens
Summary of the method: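 Infected CEM cells exposed to compounds (in DMSO) at 100 μM; viability after 72 h by MTT. MTT (7.5 mg/mL in phosphate buffer) added per well, 4 h at 37 °C under CO2. Formazan dissolved in 10% SDS, 10 mM HCl, absorbance at 570 nm. Average of three experiments.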

CCRF-CEM [8] = assay: Cytotoxicity (TC50) was measured by MTT transformation assay; format: functional; details: Homo sapiens, read-out: TC50 (the source's name)
CCRF-CEM [9] = assay: Antiviral activity was measured as IC90 by calculating amount of virus present in CEM cells by beta-galactosidase assay.; format: functional; details: Homo sapiens; summary of the method: as §1
[10] = system: Human immunodeficiency virus 1; assay: Effect upon disintegration catalyzed by the deletion mutant; format: functional
CCRF-CEM [11] = assay: Antiviral activity was measured as IC50 by calculating amount of virus present in CEM cells by P24 ELISA test; format: functional, cell-based; details: Homo sapiens
Summary of the method: (§3)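 Same CEM/HIV-1 PLN4-3 infection scheme: virus washed off after 2 h, compound in DMSO added in fresh medium, supernatants harvested 72 h post-infection. Viral load measured as virion-associated p24 antigen by ELISA in the culture supernatants.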

CCRF-CEM [12] = assay: Antiviral activity was measured as IC90 by calculating amount of virus present in CEM cells by P24 ELISA test; format: functional; details: Homo sapiens; summary of the method: as §3
CCRF-CEM [13] = assay: as §2; format: functional; details: Homo sapiens
CCRF-CEM [14] = assay: Antiviral activity was measured as IC50 by calculating amount of virus present in CEM cells by P4 infection; format: functional, cell-based; details: Homo sapiens; summary of the method: as §1
CCRF-CEM [15] = assay: Toxicity was measured by MTT assay after 120 hours at 100 uM; format: functional, Homo sapiens
Summary of the method: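 Infected CEM cells exposed to compounds at 100 μM; viability assessed 120 h after infection by MTT transformation assay (formazan solubilized in SDS/HCl, absorbance at 570 nm).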

CCRF-CEM [16] = assay: Antiviral activity was measured as IC90 by calculating amount of virus present in CEM cells by P4 infection; format: functional; details: Homo sapiens; summary of the method: as §1

T1 sequence (Q7ZJM1 whole entry): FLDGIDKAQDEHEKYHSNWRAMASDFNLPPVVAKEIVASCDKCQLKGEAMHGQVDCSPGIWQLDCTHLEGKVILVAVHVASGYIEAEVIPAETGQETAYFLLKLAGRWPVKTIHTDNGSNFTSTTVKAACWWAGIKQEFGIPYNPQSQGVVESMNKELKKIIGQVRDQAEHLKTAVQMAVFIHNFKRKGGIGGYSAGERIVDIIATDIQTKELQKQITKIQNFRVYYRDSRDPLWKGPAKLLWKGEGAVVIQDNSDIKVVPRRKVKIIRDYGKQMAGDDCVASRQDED

IC50 [1] | IC50 [2] | Compound | IC25 (CCRF-CEM [4]) | TC90 (CCRF-CEM [6]) | Toxicity (CCRF-CEM [7]) | CC50 (CCRF-CEM [8]) | IC50 ([10]; Human immunodeficiency virus 1) | further results
> 100 µM | > 100 µM | CC(=O)Oc1cccc2ccc(/C=C/c3ccccc3)nc12 | – | – | – | – | – | –
– | > 100 µM | Cc1ccc2cccc(O)c2n1 [8-HYDROXY QUINALDINE] | – | – | – | – | – | IC50 [3]: > 100 µM
> 100 µM | – | Oc1cccc2ccc(/C=C/c3ccc4cccc(O)c4n3)nc12 | – | – | – | – | – | –
> 100 µM | 114 µM | Cc1ccc2ccc(C(=O)O)c(O)c2n1 | > 100 µM | >100 µM | 0% | > 100 µM | – | IC50 (CCRF-CEM [5]): > 100 µM; IC90 (CCRF-CEM [9]): > 100 µM
> 100 µM | – | Oc1ccc(/C=C/c2ccc3ccccc3n2)cc1O | – | – | – | 12.3 µM | – | TC90 (CCRF-CEM [13]): 100 µM
> 100 µM | > 100 µM | Nc1cccc2ccc(/C=C/c3ccc(O)c(O)c3)nc12 | – | – | – | – | – | –
> 100 µM | > 100 µM | COc1ccc(/C=C/C(=O)Oc2cccc3ccc(C)nc23)cc1OC | – | – | – | – | – | –
> 100 µM | > 100 µM | CC(=O)Oc1ccc(/C=C/c2ccc3cccc(OC(C)=O)c3n2)cc1OC(C)=O | – | – | – | – | – | –
2.2 µM | 3.4 µM | Oc1ccc(/C=C/c2ccc3ccc(/C=C/c4ccc(O)c(O)c4)c(O)c3n2)cc1O | – | – | – | – | – | –
> 100 µM | > 100 µM | Oc1cccc2ccc(/C=C/c3ccccc3)nc12 | – | – | – | 50.1 µM | – | TC90 (CCRF-CEM [13]): > 100 µM
> 100 µM | > 100 µM | O=[N+]([O-])c1cccc2ccc(/C=C/c3ccc(O)c(O)c3)nc12 | – | – | – | – | – | –
> 100 µM | > 100 µM | Cc1ccc2cccc(OC(=O)/C=C/c3ccc(O)c(O)c3)c2n1 | – | – | – | – | – | –

Compound | IC50 [1] | IC50 [2] | IC25 (CCRF-CEM [4]) | TC90 (CCRF-CEM [6]) | Toxicity (CCRF-CEM [7]) | CC50 (CCRF-CEM [8]) | IC50 ([10]; Human immunodeficiency virus 1) | further results
O=C(O)c1ccc2ccc(/C=C/c3cc(O)c(O)c(O)c3)nc2c1O [listing 1 of 2 here] | 0.3 µM | 0.4 µM | 0.4 µM | 93.3 µM | 100% | 10.7 µM | 0.24 µM | IC50 (CCRF-CEM [5]): 1.2 µM; IC90 (CCRF-CEM [9]): 10.7 µM
O=C([O-])c1ccc2ccc(/C=C/c3ccc(O)c(O)c3)nc2c1O.[Na+] | 0.8 µM | – | – | >100 µM | 0% | > 100 µM | 0.7 µM | IC50 (CCRF-CEM [11]): 20 µM; IC90 (CCRF-CEM [12]): > 100 µM
O=C(O)c1ccc2ccc(/C=C/c3ccc(O)c(O)c3)nc2c1O | 2.4 µM | 1 µM | 0.46 µM | >100 µM | 0% | – | – | IC50 (CCRF-CEM [14]): 1.3 µM; Toxicity (CCRF-CEM [15]): <10%; IC90 (CCRF-CEM [16]): 12.3 µM; IC50 [10]: 0.9 µM
O=C(O)c1ccc2ccc(/C=C/c3cc(O)c(O)c(O)c3)nc2c1O [listing 2 of 2 here] | 0.26 µM | – | – | – | – | – | – | –
O=C(O)c1cc(/C=C/c2ccc3ccc(C(=O)O)c(O)c3n2)ccc1O | 2.7 µM | 0.6 µM | 20.9 µM | >100 µM | 0% | > 100 µM | 0.6 µM | IC50 (CCRF-CEM [5]): 62 µM; Toxicity (CCRF-CEM [15]): 0%; IC90 (CCRF-CEM [9]): > 100 µM
O=C(O)c1ccc2ccc(/C=C/c3ccc(O)cc3O)nc2c1O | 3.7 µM | 2.8 µM | 26.3 µM | >100 µM | 0% | > 100 µM | 2.5 µM | IC50 (CCRF-CEM [5]): 79.8 µM; Toxicity (CCRF-CEM [15]): <10%; IC90 (CCRF-CEM [9]): > 100 µM
N#Cc1ccc2ccc(/C=C/c3ccc(O)c(O)c3)nc2c1O | 3 µM | – | – | 56.3 µM | – | 6.2 µM | 3.6 µM | –
Oc1ccc(/C=C/c2ccc3cccc(O)c3n2)cc1O | 7.4 µM | 2.4 µM | 1.2 µM | 71 µM | 99% | 8.1 µM | 2.5 µM | IC50 (CCRF-CEM [5]): 3.6 µM

From ChEMBL document CHEMBL1131039, “Styrylquinoline derivatives: a new class of potent HIV-1 integrase inhibitors that block HIV-1 replication in CEM cells” (J Med Chem, 1998)
